Data on 1 compound can be found in ChEMBL document CHEMBL4622869, “Discovery and structure-activity relationships study of positive allosteric modulators of the M3 muscarinic acetylcholine receptor” (Bioorg Med Chem, 2020).

Data set [1] deals with Muscarinic acetylcholine receptor M3 (Rattus norvegicus) (UniProt P08483). The data set can be described thus: Positive allosteric modulation of muscarinic acetylcholine receptor M3 in Sprague-Dawley rat urinary bladder assessed as increase in 8 Hz electrical field stimulation-induced bladder contraction by measuring tension of isolated bladder contraction at 1 uM (reference value: 2.21 +/- 0.26 g). Summed up: (§1)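 Female Sprague-Dawley rats, 9–10 weeks old. Longitudinal bladder strips (~10×2 mm) in Krebs at 37°C, gassed with 95% O2/5% CO2. EFS at 8 Hz, 10 s trains, 0.3 ms pulses, voltage set to give about half-maximal response. Drug added cumulatively at 1, 3 and 10 μM, 10 stimulations per concentration. Contraction = peak minus basal tone, averaged over the last 3 contractions and compared with pre-drug value (n=7).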
Chain of Muscarinic acetylcholine receptor M3 (Rattus norvegicus) (P08483 whole entry, looked up): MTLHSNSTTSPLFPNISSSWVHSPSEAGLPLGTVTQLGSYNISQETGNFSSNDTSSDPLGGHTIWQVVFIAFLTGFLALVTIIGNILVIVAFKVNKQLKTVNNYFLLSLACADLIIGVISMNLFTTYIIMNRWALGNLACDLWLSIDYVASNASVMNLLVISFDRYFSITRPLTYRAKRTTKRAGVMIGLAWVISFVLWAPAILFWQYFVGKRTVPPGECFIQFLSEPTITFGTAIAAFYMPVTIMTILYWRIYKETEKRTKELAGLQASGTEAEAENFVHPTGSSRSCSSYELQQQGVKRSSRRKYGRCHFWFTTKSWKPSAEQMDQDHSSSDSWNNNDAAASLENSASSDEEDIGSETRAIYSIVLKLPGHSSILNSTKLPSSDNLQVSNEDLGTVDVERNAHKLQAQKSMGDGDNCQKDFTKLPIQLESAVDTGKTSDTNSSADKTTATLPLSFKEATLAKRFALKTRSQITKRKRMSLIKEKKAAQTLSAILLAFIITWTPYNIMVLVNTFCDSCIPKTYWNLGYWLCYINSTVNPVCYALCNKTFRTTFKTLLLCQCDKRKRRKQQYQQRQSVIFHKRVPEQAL

For data set [2], the target named is T1, Muscarinic acetylcholine receptor M1 (Homo sapiens) (UniProt P11229).
T1 sequence (whole entry): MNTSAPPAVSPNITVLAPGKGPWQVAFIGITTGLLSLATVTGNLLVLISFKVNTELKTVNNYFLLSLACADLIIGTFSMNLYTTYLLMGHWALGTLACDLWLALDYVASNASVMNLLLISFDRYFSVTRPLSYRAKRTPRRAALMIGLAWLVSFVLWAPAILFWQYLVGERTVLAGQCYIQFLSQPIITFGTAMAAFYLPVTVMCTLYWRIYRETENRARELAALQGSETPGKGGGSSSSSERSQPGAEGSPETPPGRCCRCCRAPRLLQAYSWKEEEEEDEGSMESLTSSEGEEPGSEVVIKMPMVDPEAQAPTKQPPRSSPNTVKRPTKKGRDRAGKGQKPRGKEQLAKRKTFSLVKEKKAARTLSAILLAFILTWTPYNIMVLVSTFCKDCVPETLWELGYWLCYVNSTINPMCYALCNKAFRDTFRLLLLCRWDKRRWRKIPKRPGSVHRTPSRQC
The data set can be described thus: Positive allosteric modulation of recombinant human muscarinic acetylcholine receptor M1 expressed in CHOK1 cells assessed as increase in carbachol-induced intracellular calcium flux at 10 uM preincubated for 5 mins followed by carbachol addition by Fluo4-AM dye based FLIPR assay relative to carbachol. Format: functional, cell-based. The note with it: CHO-K1. Summed up: (§2)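 CHO-K1 cells stably expressing human or rat M1–M5; M2 and M4 lines also co-express human Gα16. Cells loaded with 3.1 μM Fluo-4 AM in HBSS/20 mM HEPES pH 7.5/BSA/2.5 mM probenecid for ~2 h at room temperature. Test substance at 10 μM final, then carbachol (0.0024 nM–100 μM) ~5 min later; Ca2+ read by FLIPR Tetra. Fold shift = carbachol EC50 without / with test substance, from logistic fits.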
Background: Calcium assays in cells follow changes in intracellular calcium, usually with a dye or a luminescent sensor.

Data set [3] concerns the target Muscarinic acetylcholine receptor M3 (Homo sapiens) (UniProt P20309). The data set can be described thus: Positive allosteric modulation of recombinant human muscarinic acetylcholine receptor M3 expressed in CHOK1 cells assessed as increase in carbachol-induced intracellular calcium flux at 10 uM preincubated for 5 mins followed by carbachol addition by Fluo4-AM dye based FLIPR assay relative to carbachol. The class given is functional, cell-based. The note with it: CHO-K1. The method in brief: as §2

Data set [4] deals with T2, Muscarinic acetylcholine receptor M2 (Rattus norvegicus) (UniProt P10980).
T2 sequence (whole entry): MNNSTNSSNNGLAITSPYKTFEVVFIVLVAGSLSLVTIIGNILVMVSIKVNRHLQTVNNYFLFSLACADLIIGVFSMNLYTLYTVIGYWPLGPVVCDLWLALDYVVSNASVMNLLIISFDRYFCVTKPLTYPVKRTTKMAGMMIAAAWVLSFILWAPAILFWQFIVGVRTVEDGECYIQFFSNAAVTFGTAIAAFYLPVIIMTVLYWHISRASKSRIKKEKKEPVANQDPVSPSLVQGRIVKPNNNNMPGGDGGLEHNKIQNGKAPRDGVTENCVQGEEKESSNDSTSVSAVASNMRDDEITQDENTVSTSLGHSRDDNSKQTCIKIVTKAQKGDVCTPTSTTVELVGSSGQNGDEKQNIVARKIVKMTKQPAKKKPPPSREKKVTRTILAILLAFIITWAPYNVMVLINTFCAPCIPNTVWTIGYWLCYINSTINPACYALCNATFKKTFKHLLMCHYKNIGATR
The data set can be described thus: Positive allosteric modulation of recombinant rat muscarinic acetylcholine receptor M2 expressed in CHOK1 cells coexpressing G-alpha16 assessed as increase in carbachol-induced intracellular calcium flux at 10 uM preincubated for 5 mins followed by carbachol addition by Fluo4-AM dye based FLIPR assay relative to carbachol. The class given is functional, cell-based. The note with it: CHO-K1. Summed up: as §2

Data set [5] addresses T3, Muscarinic acetylcholine receptor M4 (Rattus norvegicus) (UniProt P08485).
T3 sequence (whole entry): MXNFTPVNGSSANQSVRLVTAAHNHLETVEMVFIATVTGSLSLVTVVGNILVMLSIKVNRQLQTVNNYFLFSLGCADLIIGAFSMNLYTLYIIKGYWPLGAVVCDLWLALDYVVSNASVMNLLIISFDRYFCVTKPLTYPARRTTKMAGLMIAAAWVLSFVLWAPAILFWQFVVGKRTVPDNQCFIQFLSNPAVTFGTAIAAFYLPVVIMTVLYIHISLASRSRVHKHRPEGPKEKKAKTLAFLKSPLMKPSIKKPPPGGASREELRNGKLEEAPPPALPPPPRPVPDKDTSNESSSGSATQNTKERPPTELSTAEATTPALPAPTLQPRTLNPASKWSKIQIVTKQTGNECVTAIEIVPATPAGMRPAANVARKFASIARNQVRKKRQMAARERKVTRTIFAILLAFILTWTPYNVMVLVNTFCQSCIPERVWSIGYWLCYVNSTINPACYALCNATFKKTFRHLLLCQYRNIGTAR
The data set can be described thus: Positive allosteric modulation of recombinant rat muscarinic acetylcholine receptor M4 expressed in CHOK1 cells coexpressing G-alpha16 assessed as increase in carbachol-induced intracellular calcium flux at 10 uM preincubated for 5 mins followed by carbachol addition by Fluo4-AM dye based FLIPR assay relative to carbachol. Format: functional, cell-based. The settings on record: CHO-K1. The method in brief:
as §2

Data set [6] addresses Muscarinic acetylcholine receptor M3 (Rattus norvegicus) (UniProt P08483). The data set is described as follows: Positive allosteric modulation of muscarinic acetylcholine receptor M3 in Sprague-Dawley rat urinary bladder assessed as increase in 8 Hz electrical field stimulation-induced bladder contraction. The method in brief: as §1
The nature of data set [7]: Tmax in Crl:CD(SD) rat at 1 mg/kg, po measured up to 24 hrs by LC-MS/MS analysis. The settings on record: in vivo. The class given is ADME, organism-based. The method in brief:
(§3)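 Male Crl:CD(SD) rats, 8 weeks old, food deprived (n=4); iv 0.3 mg/kg or po 1 mg/kg in DMF/propylene glycol/water for injection (1/1/8) containing 1 M NaOH (2 equivalents). Plasma sampled to 24 h, assayed by validated LC-MS/MS. Parameters from each animal by noncompartmental analysis, reported as means.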

Data set [8] in a line: AUCinfinity in Crl:CD(SD) rat at 0.3 mg/kg, iv measured up to 24 hrs by LC-MS/MS analysis. The class given is ADME, organism-based. Details: dose 0.3 mg/kg, route intravenous, time infinity. The note with it: in vivo. Summed up:
as §3

Data set [9] can be described thus: Half life in Crl:CD(SD) rat at 1 mg/kg, po measured up to 24 hrs by LC-MS/MS analysis. Format: ADME, organism-based. The note with it: in vivo. The method in brief:
as §3

A short description of data set [10]: Total clearance in Crl:CD(SD) rat at 0.3 mg/kg, iv measured up to 24 hrs by LC-MS/MS analysis. The note with it: in vivo. The class given is ADME, organism-based. The method in brief: as §3
Data set [11] in a line: Oral bioavailability in Crl:CD(SD) rat at 1 mg/kg measured up to 24 hrs by LC-MS/MS analysis. The class given is ADME, organism-based. The settings on record: in vivo. Summed up:
as §3

Chain of Muscarinic acetylcholine receptor M3 (Homo sapiens) (P20309 whole entry, looked up): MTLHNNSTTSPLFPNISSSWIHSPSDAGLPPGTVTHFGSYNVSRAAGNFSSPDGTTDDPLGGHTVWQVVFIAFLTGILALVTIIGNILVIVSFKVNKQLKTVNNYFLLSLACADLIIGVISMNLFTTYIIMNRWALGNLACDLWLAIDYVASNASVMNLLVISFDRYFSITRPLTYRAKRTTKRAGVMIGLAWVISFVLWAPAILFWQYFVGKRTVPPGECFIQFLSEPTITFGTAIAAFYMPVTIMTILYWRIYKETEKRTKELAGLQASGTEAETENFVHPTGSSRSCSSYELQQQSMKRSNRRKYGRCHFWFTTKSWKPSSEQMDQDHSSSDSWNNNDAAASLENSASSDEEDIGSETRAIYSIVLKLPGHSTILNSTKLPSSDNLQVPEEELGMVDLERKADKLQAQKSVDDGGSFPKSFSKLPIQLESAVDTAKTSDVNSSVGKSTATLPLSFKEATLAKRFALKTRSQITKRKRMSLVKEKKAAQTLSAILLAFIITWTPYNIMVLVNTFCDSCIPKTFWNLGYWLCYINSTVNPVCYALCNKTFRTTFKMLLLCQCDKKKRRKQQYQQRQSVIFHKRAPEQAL

As for `CC[C@@H]1CCCN1Cc1sc(NC(=O)c2cnc(N3CCC(C(=O)O)CC3)cn2)nc1-c1ccc(OC)c(C(F)(F)F)c1.Cl.Cl`, the results for the Activity in data set [1] and in data set [6] were 2.34 g and “Dose-dependent effect”, respectively. Moreover, the fold change (FC) in data set [2] is 2.3; in data set [3], 269; in data set [4] it was 1.6; in data set [5] it was 0.7. Also, the time to peak (Tmax) (as a rule, the time at which the peak concentration occurs) in [7] came to 0.31 h. The AUC(0-inf) (as a rule, total exposure, with the tail of the curve extrapolated) in data set [8] was 330 ng·h/mL. Further, the half-life (usually the time needed for the level to fall by half in the phase considered) in data set [9] is 2.16 h. In data set [10], the clearance (in general, the volume of plasma or blood freed of the substance per unit of time) was 15.3 mL/min/kg. In data set [11], the bioavailability – broadly, dose-corrected exposure relative to a reference, in per cent – was 19%.
